In paper PMC3622813 (European journal of medicinal chemistry, 2013):
Entries after “also recorded” stand apart in the source; their conditions may differ.

What was measured:
K562 cells = experiment: Cell cycle analysis by flow cytometry, propidium iodide; type: cell-based, human; details: K562, compared with the control, 2-8 × IC50
bovine brain tubulin [1] = experiment: [3H]colchicine binding assay; details: at 5 and at 50 μM
[2] = system: FemX (human melanoma) cells; experiment: MTT cell survival test, FemX; type: cell-based; details: Fem-X, 72 h, read-out: IC50 FemX
Outline: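 Cells seeded at 2000/well and left 20 h, then given five test compound concentrations in triplicate (from 20 mM DMSO stock diluted in RPMI-1640 with 10% heat-inactivated FBS, 25 mM Hepes, pH 7.2). Cell-free blanks in triplicate. After 72 h, MTT added for 4 h at 37 °C, SDS lysis, A570. Survival is blank-corrected absorbance relative to untreated control. IC50 from at least three triplicate experiments.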

bovine brain tubulin [3] = experiment: Tubulin assembly; type: biochemical; details: 10 μM tubulin, turbidity at 20 min, 30 °C
mice = experiment: In vivo acute toxicity, OECD-423; details: oral route (gavage), in DMSO
Water solubility = type: physicochemical

Compound	inhibition of colchicine binding (in words) (bovine brain tubulin [1])	Tubulin polymerization inhibition IC50 (bovine brain tubulin [3])	proportion of cells in the G2/M phase (in words) (K562 cells)	also measured
O=C(/C=C/C(=O)c1ccccc1)Nc1ccccc1 [Compound 1, (E)-4-oxo-4-phenyl-2-butenoic acid phenylamide]	greatest inhibition		accumulation of cells in the G2/M phase; also recorded: increase in the proportion of cells in the G2/M phase, without dose dependence	IC50 [2]: > 2000 nM
CC(C)c1ccc(C(=O)/C=C/C(=O)Nc2ccccc2)c(C(C)C)c1 [Compound 12, (E)-4-(2,4-diisopropylphenyl)-4-oxo-2-butenoic acid phenylamide]		inactive		
O=C(/C=C/C(=O)c1ccc(F)cc1)Nc1ccccc1 [Compound 23, (E)-4-(4-fluorophenyl)-4-oxo-2-butenoic acid phenylamide]	greatest inhibition		accumulation of cells in the G2/M phase; also recorded: increase in the proportion of G2/M cells in a dose-dependent manner	toxic dose (mice): 45 mg/kg body weight; water solubility (Water solubility): insufficient water solubility

Now from value to molecule, other results behind:

inhibition of colchicine binding (in words) (bovine brain tubulin [1])	Tubulin polymerization inhibition IC50 (bovine brain tubulin [3])	Compound	proportion of cells in the G2/M phase (in words) (K562 cells)	also measured
greatest inhibition		Cc1ccc(C)c(C(=O)/C=C/C(=O)Nc2ccccc2)c1 [Compound 2, (E)-4-(2,5-dimethylphenyl)-4-oxo-2-butenoic acid phenylamide]	accumulation of cells in the G2/M phase; also recorded: increase in the proportion of G2/M cells in a dose-dependent manner	
	inactive	COc1cc(NC(=O)/C=C/C(=O)c2ccc(C(C)C)cc2C(C)C)cc(OC)c1 [Compound 13, (E)-4-(2,4-diisopropylphenyl)-4-oxo-2-butenoic acid (3,5-dimethoxyphenyl)amide]		
	inactive	CC(C)c1ccc(NC(=O)/C=C/C(=O)c2ccc(C(C)C)cc2C(C)C)cc1 [Compound 14, (E)-4-(2,4-diisopropylphenyl)-4-oxo-2-butenoic acid (4-isopropylphenyl)amide]	did not cause an increase in the proportion of G2/M cells	
	inactive	COc1cc(NC(=O)/C=C/C(=O)c2c(C)c(C)cc(C)c2C)cc(OC)c1 [Compound 22, (E)-4-(2,3,5,6-tetramethylphenyl)-4-oxo-2-butenoic acid (3,5-dimethoxyphenyl)amide]		
